Compounds with a hit are over-represented: about 3% of the library has one in this group of screens.
5HT1E ag: agonists of human 5-HT1E serotonin receptor; P28566; CHO 5-HT1E Ga15 NFAT-bla reporter, FRET; 0% DMSO wells, 100% control agonist wells; activation, % at 6 µM; 0.69% of 65,000 active; AID 574;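 active = activation above a set limit, the screen-wide mean activation plus 3 SD, cut at about 8.5% in these data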;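 note: 100% = positive control agonist at 1 µM giving full maximal response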
S1P3 ag: activates the human S1P3 receptor; 0.1% of 60,000 active; S1P3 NFAT-BLA reporter cells, agonism, FRET ratio; relative to 1 µM S1P, basal subtracted; Q99500; activation, % at 4.5 µM;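 active = activation above the screen-wide mean plus 3 SD, cut at about 4.5% in these data, passing the limit was not always enough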
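Assay system: stable CHO line with human S1P3, Gα16, NFAT-BLA reporter; Detection: FRET β-lactamase substrate fluorescence, excitation 405 nm, 460/535 nm emission ratio, background-subtracted; Read-out: percent activation versus median 1 µM S1P response, basal-subtracted, per plate; Incubation: cells plated overnight, compound 4 h 37 °C, substrate 2 h RT.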
5HT1a antag: antagonists of human 5-HT1a serotonin receptor | P08908 | inhibition, % at 10 µM | 0.68% of 62,000 active | CHO 5-HT1a Ga15 NFAT-bla reporter, antagonist mode;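 active = inhibition above the mean of all tested compounds plus 3 SD, cut at about 43% in these data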;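 note: receptor stimulated by 5-CT agonist at 100 nM near EC80; beta-lactamase reporter measured by ratiometric fluorescence of a cleavable substrate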
Target sequence (P08908 whole entry, looked up): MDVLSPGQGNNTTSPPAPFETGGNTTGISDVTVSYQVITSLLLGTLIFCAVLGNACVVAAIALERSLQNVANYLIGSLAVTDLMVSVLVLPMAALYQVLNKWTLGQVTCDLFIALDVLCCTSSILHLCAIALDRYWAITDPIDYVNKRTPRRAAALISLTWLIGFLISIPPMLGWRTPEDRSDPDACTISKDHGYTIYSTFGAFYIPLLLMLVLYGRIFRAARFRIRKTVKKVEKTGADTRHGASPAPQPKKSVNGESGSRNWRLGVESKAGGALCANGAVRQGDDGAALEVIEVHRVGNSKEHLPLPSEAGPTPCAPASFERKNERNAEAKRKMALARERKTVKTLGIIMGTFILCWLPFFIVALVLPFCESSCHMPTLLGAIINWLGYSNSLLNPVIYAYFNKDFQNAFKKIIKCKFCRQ
S1P1 ag pot: agonists and agonism potentiators of human S1P1 receptor; P21453; 0.57% of 56,000 active; S1P1 CRE-bla cells, forskolin, beta-lactamase FRET, potentiator mode; S1P1 agonist co-added at EC20, 2 nM; 100% = saturating reference agonist, 0% = basal; activation, % at 9.5 µM;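 active = activation above a cutoff set at the mean activation of all tested compounds plus 3 SD, cut at about 54% in these data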;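 note: forskolin at 4 µM as EC80 and the EC20 agonist is SEW2871; 100% = SEW2871 at its EC100 plus forskolin at EC80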
5HT1a ag: activates the human 5-HT1a serotonin receptor. P08908. CHO 5-HT1a Ga15 NFAT-bla reporter, FRET ratio; 0% basal, 100% maximal reference agonist. activation, % at 10 µM. 0.56% of 65,000 active. AID 567;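 active = activation above the screen-wide mean activation plus 3 SD, cut at about 19% in these data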;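 note: 0% = DMSO wells and 100% = 5-CT at EC100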
5HT1E antag: antagonists of human 5-HT1E serotonin receptor. P28566. CHO 5-HT1E Ga15 NFAT-bla reporter, FRET, antagonist. inhibition, % at 6 µM. 0.99% of 65,000 active;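 active = inhibition above a set limit, the mean inhibition across every tested compound plus 3 SD, cut at about 29% in these data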;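 note: signal is the 460 over 535 nm emission ratio of beta-lactamase substrate; 0% = agonist plus DMSO wells and 100% = wells without agonist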
* = called active by the depositor; x = not tested or not shown.

SMILES	5HT1E ag	S1P3 ag	5HT1a antag	S1P1 ag pot	5HT1a ag	5HT1E antag
CCOc1cc(CN2CCN(c3cccc(C(F)(F)F)c3)CC2)ccc1O	8.3	-0.4	33.4	x	20.1*	8.8
CCN(Cc1ccccc1)C(c1cccc(C#N)c1)c1nnnn1C(C)(C)C (configuration not stated)	-1.0	-0.9	44.2*	14.6	0.7	7.4
CCOc1cc(-c2cc(-c3ccc(N)cc3)nc(N)c2C#N)ccc1O	2.5	1.3	4.2	0.5	5.8	30.2*
O=S(=O)(Nc1cccc2ncccc12)c1cccs1	0.7	1.1	84.0*	27.5	-7.1	78.7*
COc1ccccc1NC(=O)N(C1CCCC1)C1CCN(C(C)=O)CC1	-1.8	-1.3	5.6	-9.1	-0.5	3.7
CC(=O)Nc1ccc(S(=O)(=O)N(C)c2ccc(O)cc2)cc1	52.2*	-0.8	1.4	5.6	-2.4	3.7
c1ccc(CN2CCN(c3ncnc4c3[nH]c3ccccc34)CC2)cc1	0.7	-5.6	x	62.9*	1.2	35.4*
O=C(Cc1ccc(-n2cccc2)cc1)NCc1cccs1	0.0	-1.5	36.3	6.4	-3.4	50.7*
O=S1(=O)C=C(Sc2nc3ccccc3s2)c2ccccc21	-0.4	-1.9	98.5*	114.0*	-3.8	106.0*
CN=Cc1sc2ccccc2c1O	0.9	-1.2	2.7	-3.8	1.4	5.8
N#CC(c1nc2ccccc2nc1N1CCCCC1)S(=O)(=O)c1ccc(Cl)cc1 (configuration not stated)	11.5*	-1.5	5.3	11.2	-1.0	0.3
COCCN(C(=O)c1ccccc1)c1nnc(-c2cccnc2)s1	0.5	-0.4	-1.4	62.2*	-2.7	-7.1
O=C(c1ccccc1CCc1ccccc1)N1CCOCC1	-0.2	-0.6	-3.3	-7.1	-2.7	2.2
CCCn1c(Nc2nc3ccccc3n2C)nc2ccccc21	-0.6	0.6	59.1*	-161.7	1.3	54.1*
CN(C)C(=O)CSc1cccc2cccnc12	-0.1	-0.9	32.8	37.5	1.1	39.2*
CCC(Oc1ccccc1)C(=O)N1CCN(c2ccccn2)CC1 (configuration not stated)	-1.6	-0.2	5.3	x	-1.5	3.9
COc1cccc(N2CCN(C3OC(=O)c4ccccc43)CC2)c1 (configuration not stated)	23.3*	-0.5	1.4	1.0	-1.0	7.8
CCOc1ccccc1N1CCN(Cc2ccc(OC)c(OC)c2OC)CC1	16.6*	-1.4	79.8*	8.9	-3.4	2.8
COc1ccccc1-c1nnc2sc(C3CCCCC3)nn12	0.7	-1.9	x	-19.8	0.3	0.8
CCCCn1c(=N)n(CC(O)COc2ccccc2)c2ccccc21 (configuration not stated)	-1.4	-0.9	54.4*	0.9	-4.4	16.8
COc1ccc(C(=O)COC(=O)CN2CC(=O)Oc3ccccc32)cc1Br	0.6	-2.4	2.4	13.0	-1.5	-10.1
O=C(NCc1ccco1)C(c1cccs1)N(C(=O)Cc1cccs1)c1ccccc1 (configuration not stated)	-1.7	-1.5	51.9*	3.4	-1.9	14.6
CN1CCN(Cc2nc3c(c(=O)[nH]c(=O)n3C)n2Cc2c(F)cccc2Cl)CC1	0.5	-0.8	-5.0	-2.8	1.2	4.2
CN(C)c1ccc2c(c1)OC(N)=C(C#N)C2c1cccc(F)c1 (configuration not stated)	0.7	-1.9	9.7	-9.4	-3.0	75.4*
O=C(CCc1n[nH]c(=O)[nH]c1=O)N1CCOCC1	0.6	0.6	-11.6	-1.7	-1.6	-10.3
SMILES	5HT1E ag	S1P3 ag	5HT1a antag	S1P1 ag pot	5HT1a ag	5HT1E antag
COc1ccc(-n2nc3c(c2NC(=O)c2c(F)cccc2Cl)CS(=O)C3)cc1 (configuration not stated)	0.8	-0.4	-4.2	6.3	-1.1	-15.6
CC(C)c1nnc(NC(=O)CCS(=O)(=O)c2nc(-c3cccs3)cc(C(F)(F)F)n2)s1	0.2	-1.1	35.5	18.2	-1.2	13.7
Cc1c(CN2CCN(c3cccc(C(F)(F)F)c3)CC2)c(=O)n(-c2ccccc2)n1C	60.3*	0.4	1.4	7.7	1.0	2.2
CCn1c(SCC(=O)Nc2cc(C)ccc2C)nc2c(c1=O)SC(C)C2 (configuration not stated)	0.6	-0.8	12.6	-6.5	69.6*	0.1
Cc1cccc(-n2ncc3c(NCCc4ccc(S(N)(=O)=O)cc4)ncnc32)c1	0.0	-1.0	13.9	-1.5	-0.1	22.3
CCOc1ccc(C)cc1S(=O)(=O)NC1CCCCC1	-0.4	-0.9	17.1	31.9	-1.5	7.4
Cc1nc(Nc2ccc(F)cc2)[nH]c(=O)c1CCC(C)C	0.5	-1.5	52.2*	38.8	1.4	-7.8
CC1(C)CC(NC(=O)C23CCC(C)(/C(=N/O)C2)C3(C)C)CC(C)(C)N1 (configuration not stated)	-0.7	-3.0	x	5.0	-3.8	-7.2
Fc1ccc(COc2ccc(/C=N/n3cnnc3)cc2)cc1	1.1	-1.4	1.5	64.5*	-1.5	3.7
Cc1nnc(SCC(=O)N2c3ccccc3Sc3ccccc32)n1N	0.0	2.5	4.0	-4.7	-2.8	-7.0
Cn1cc(S(=O)(=O)NCc2cccs2)c(=O)n(C)c1=O	0.9	-1.2	0.5	-2.9	-1.1	0.7
Cc1cc(-n2c(=O)c(C#N)cc3c(=O)n4cccc(C)c4nc32)no1	3.1	7.9	-20.6	-21.8	49.2*	-3.6
CCn1c2ccccc2c2nnc(SCCCn3c(=O)[nH]c4ccccc43)nc21	1.9	-0.5	19.4	-51.8	2.1	26.3
CCN(CC)C(=O)Cn1c(=O)n(-c2ccccc2)c(=O)n1CC(=O)N(CC)CC	0.7	0.0	-0.5	x	0.5	0.9
Cc1cccc(Nc2nc(-c3ccccn3)cs2)n1	-0.3	-1.1	44.8*	51.1	-1.3	35.8*
CCC(C)(C)n1nnnc1C(c1ccccn1)N1CCOCC1 (configuration not stated)	-0.7	-0.3	1.9	-8.6	-2.2	-2.2
CCNc1oc(COc2cccc(C)c2)nc1C#N	-0.5	x	15.7	x	-4.3	-3.2
Cc1nnc(SCC(=O)Nc2sccc2C(N)=O)n1Cc1ccccc1	1.1	1.0	-9.3	-2.5	-1.1	-3.9
Cc1cccc2cc(CN(Cc3nnnn3C3CCCC3)C3CCCCC3)c(=O)[nH]c12	1.0	-0.4	-1.9	-14.5	0.2	32.7*
CC(C)C(C(=O)N1CCOCC1)N1C(=O)c2ccccc2C1=O (configuration not stated)	-0.1	-0.8	-11.5	-4.6	-3.6	-11.1
COC(=O)c1ccccc1NC(=O)CN1CCC(C(=O)c2ccc3c(c2)OCCO3)CC1	0.0	-0.6	0.0	2.4	0.4	12.2

Source: PubChem
